In ChEMBL document CHEMBL1131117, “Pyrimidine thioethers: a novel class of HIV-1 reverse transcriptase inhibitors with activity against BHAP-resistant HIV” (J Med Chem, 1998):

Assays:
[1] = target: Human immunodeficiency virus type 1 reverse transcriptase (Human immunodeficiency virus 1) (UniProt Q72547); assay: Inhibitory activity against HIV-1 reverse transcriptase (wild type) at 10 uM dose
Procedure, shortened: (§1)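 Recombinant HIV-1 RT homodimers (wild type or P236L mutant) were tested with compound at a single 10 µM concentration and reported as % inhibition. Reactions ran at 28 °C for 10 min and were stopped with 10% trichloroacetic acid. Acid-precipitated product was collected on glass fibre filters and counted for radioactivity.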

[2] = tested on: Human immunodeficiency virus type 1 reverse transcriptase (Human immunodeficiency virus 1), Q72547 [P236L]; assay: Inhibitory activity against HIV-1 reverse transcriptase (P236L) at 10 uM dose; procedure, shortened: as §1
[3] = tested on: MT4; assay: Concentration of drug that inhibited p24 production by 90% in infected MT-4 cells against HIV-1MF-DLV; type: functional; conditions: Homo sapiens
[4] = tested on: MT4; assay: Concentration of drug that inhibited p24 production by 90% in infected MT-4 cells against HIV-1-WT; type: functional; conditions: Homo sapiens
[5] = target: Human immunodeficiency virus type 1 reverse transcriptase (Human immunodeficiency virus 1, UniProt Q72547, P236L); assay: Inhibition of HIV-1 reverse transcriptase (P236L)
Procedure, shortened: (§2)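 HIV-1 RT homodimers (wild type or P236L) were assayed by radiolabel incorporation at 28 °C for 10 min and stopped with 10% trichloroacetic acid. Acid-insoluble product was filter-captured and counted. IC50 was derived from inhibition measured at eight drug concentrations.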

[6] = target: T1, Human immunodeficiency virus type 1 reverse transcriptase (Human immunodeficiency virus 1, UniProt Q72547); assay: Inhibition of HIV-1 reverse transcriptase (wild type)
Procedure, shortened: (§3)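 Wild-type HIV-1 RT homodimer run at 28 °C for 10 min. The reaction is stopped with 10% (v/v) trichloroacetic acid, and the acid-precipitated product is collected on glass fiber filters and counted for radioactivity. Compounds are screened as % inhibition at 10 µM, and IC50 values are determined from eight drug concentrations.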

[7] = target: Human immunodeficiency virus type 1 reverse transcriptase (Human immunodeficiency virus 1) (UniProt Q72547); assay: inhibitory activity against HIV-1 reverse transcriptase (wild type) at 10 uM dose (IC50 determined in 8 drug concentrations); procedure, shortened: as §2
[8] = tested on: Human immunodeficiency virus type 1 reverse transcriptase (Human immunodeficiency virus 1), Q72547 [P236L]; assay: inhibitory activity against HIV-1 reverse transcriptase (P236L) at 10 uM dose (IC50 determined in 8 drug concentrations); procedure, shortened: as §2
[9] = tested on: MT4; assay: concentration of drug that inhibited p24 production by 90% in infected MT-4 cells against HIV-1MF-DLV; type: functional; conditions: Homo sapiens
[10] = tested on: MT4; assay: concentration of drug that inhibited p24 production by 90% in infected MT-4 cells against HIV-1-WT; type: functional; conditions: Homo sapiens
[11] = target: T1, Human immunodeficiency virus type 1 reverse transcriptase; assay: inhibitory activity against HIV-1 reverse transcriptase (wild type; procedure, shortened: as §3
[12] = target: Human immunodeficiency virus type 1 reverse transcriptase (Human immunodeficiency virus 1) (UniProt Q72547); assay: inhibitory activity against HIV-1 reverse transcriptase (wild type) at 10 uM dose; procedure, shortened: as §1

Compound	inhibition [1] [%]	inhibition [2] [%]	other results
CCN(CC)C(=O)CSc1nc(N)cc(Cl)n1	14	14	–
Clc1cc(Cl)nc(SCc2ccc3ccccc3c2)n1	0	23	–
COc1cccc(CSc2nc(N)cc(Cl)n2)c1	70	97	IC90 [3]: 3210 nM; IC90 [4]: 270 nM; IC50 [5]: 160 nM; IC50 [6]: 980 nM
Cc1ccccc1CSc1nc(N)cc(Cl)n1	2	0	–
Nc1cc(C(F)(F)F)nc(SCc2ccc3ccccc3c2)n1	94	94	IC50 [5]: 430 nM; IC50 [6]: 290 nM
Nc1cc(Cl)nc(SCc2ccc(Cl)c(Cl)c2)n1	80	94	IC50 [5]: 62 nM; IC50 [6]: 490 nM
CN(C)C(=O)/C=C/CSc1nc(N)cc(Cl)n1	–	–	inhibition [7]: 99%; inhibition [8]: 99%; IC50 [5]: 70 nM; IC90 [9]: 740 nM; IC50 [6]: 200 nM; IC90 [10]: 90 nM
OCCCNc1cc(Cl)nc(SCc2ccccc2)n1	17	3	–
Nc1cc(Cl)nc(CCc2ccc3ccccc3c2)n1	–	12	–
Clc1cc(NC2CCCCC2)nc(SCc2ccccc2)n1	26	6	–
Nc1cc(Cl)nc(S(=O)(=O)Cc2cccc(Br)c2)n1	–	14	–
Clc1ccnc(SCc2ccc3ccccc3c2)n1	61	86	–
Nc1cc(Cl)nc(SCc2cccc(Br)c2)n1	94	97	IC50 [5]: 140 nM; IC90 [9]: 4520 nM; IC50 [6]: 760 nM; IC90 [10]: 350 nM
Clc1cc(N2CCCCC2)nc(SCc2ccccc2)n1	47	47	–
Nc1cc(Cl)nc([S+]([O-])Cc2cccc(Br)c2)n1 (stereo not given)	–	40	–
Clc1cc(-n2ccnc2)nc(SCc2ccc3ccccc3c2)n1	12	17	–
Nc1cc(Cl)nc(SCc2cccc(F)c2)n1	–	79	–
CCNC(=O)/C=C/CSc1nc(N)cc(Cl)n1	40	55	–
Nc1cc(Cl)nc(SCc2cccc(I)c2)n1	–	89	–
Clc1cc(Cl)nc(SCc2ccccc2)n1	19	25	–
COC(=O)c1cccc(CSc2nc(N)cc(Cl)n2)c1	93	94	IC50 [5]: 230 nM; IC50 [6]: 330 nM
COC(=O)/C=C/CSc1nc(N)cc(Cl)n1	78	93	IC50 [5]: 930 nM; IC50 [6]: 5250 nM

Compound	inhibition [1] [%]	inhibition [2] [%]	other results
Cc1cccc(COc2nc(N)cc(Cl)n2)c1	25	72	–
Nc1cc(O)nc(SCc2ccc3ccccc3c2)n1	10	4	–
Nc1cc(Cl)nc(SCc2ccc(-c3ccccc3)cc2)n1	8	20	–
Nc1cc(Cl)nc(NCc2ccc3ccccc3c2)n1	9	17	–
C/C=C/CSc1nc(N)cc(Cl)n1	5	47	–
Nc1cc(Cl)nc(SCc2ccccc2)n1	–	–	IC50 [5]: 1470 nM; IC50 [6]: 6660 nM
Nc1cc(Cl)nc(SCc2ccc3ccccc3c2)n1	–	–	inhibition [7]: 87%; inhibition [8]: 96%; IC50 [5]: 150 nM; IC90 [9]: 2760 nM; IC50 [6]: 460 nM; IC90 [10]: 220 nM
CC(C)(C)c1ccc(CSc2nc(N)cc(Cl)n2)cc1	37	56	–
Nc1cc(Cl)nc(SCc2cc3c(cc2Cl)OCO3)n1	98	99	IC50 [5]: 16 nM; IC50 [11]: 85 nM
CCCCCCCCCSc1nc(N)cc(Cl)n1	0	0	–
NNc1cc(Cl)nc(SCc2ccccc2)n1	–	31	–
Nc1cc(Cl)nc(SCc2cccc(Cl)c2)n1	–	65	–
Nc1ccnc(SCc2ccc3ccccc3c2)n1	–	71	inhibition [12]: 50%
CC1(C)CCC(C)(C)c2cc(CSc3nc(N)cc(Cl)n3)ccc21	7	23	–
CCOC(=O)c1cc(N)nc(SCc2ccc3ccccc3c2)n1	17	24	–
Nc1cc(Cl)nc(SCC2CCCCC2)n1	37	13	–
Nc1cc(Cl)nc(SCc2cccc(C(F)(F)F)c2)n1	80	91	–
Nc1cc(Cl)nc(SCC2=CCCc3ccccc32)n1	47	88	IC50 [5]: 600 nM; IC50 [6]: 16000 nM
Nc1cc(Cl)nc(OCc2ccccc2)n1	1	44	–
N#Cc1cc(N)nc(SCc2ccc3ccccc3c2)n1	84	93	–
Nc1cc(Cl)nc(SCC(=O)O)n1	0	0	–
Cc1cccc(CSc2nc(N)cc(Cl)n2)c1	–	–	inhibition [7]: 96%; inhibition [8]: 98%; IC50 [5]: 50 nM; IC90 [9]: 1760 nM; IC50 [6]: 280 nM; IC90 [10]: 110 nM

Compound	inhibition [1] [%]	inhibition [2] [%]	other results
Cc1ccc(CSc2nc(N)cc(Cl)n2)cc1	3	5	–
Clc1cc(-c2ccccc2)nc(SCc2ccc3ccccc3c2)n1	–	5	–
Nc1cc(Cl)nc(SC/C=C/c2ccccc2)n1	96	98	IC50 [5]: 70 nM; IC90 [9]: 5050 nM; IC50 [6]: 190 nM; IC90 [10]: 150 nM
Nc1cc(Cl)nc(SCc2cc(Br)cc(Br)c2)n1	–	73	–
CCOC(=O)CCSc1nc(N)cc(Cl)n1	11	7	–
COC(=O)c1ccc(CSc2nc(N)cc(Cl)n2)cc1	6	15	–
CC(=O)Nc1cc(Cl)nc(SCc2ccc3ccccc3c2)n1	30	53	–
Cc1cc(N)nc(SCc2ccccc2)n1	0	4	–
Nc1cc(Cl)nc(OCc2ccc3ccccc3c2)n1	63	80	–
Nc1cc(Cl)nc(SCc2ccc3c(c2)OCO3)n1	82	95	–
Nc1cc(N2CCCC2)nc(SCc2ccccc2)n1	3	0	–
CCN(CC)C(=O)/C=C/CSc1nc(N)cc(Cl)n1	–	–	inhibition [7]: 98%; inhibition [8]: 99%; IC50 [5]: 50 nM; IC90 [9]: 110 nM; IC50 [6]: 60 nM; IC90 [10]: 20 nM
Clc1cc(N2CCCC2)nc(SCc2ccccc2)n1	35	41	–
CCCNc1cc(Cl)nc(SCc2ccccc2)n1	14	30	–
Nc1cc(Cl)nc(SCc2cc(Cl)cc(Cl)c2)n1	–	65	–
Nc1cc(Cl)nc([S+]([O-])Cc2ccc3ccccc3c2)n1 (stereo not given)	45	75	–
COc1ccc(CSc2nc(N)cc(Cl)n2)cc1	25	63	–
Nc1cc(Cl)nc(OCc2cccc3ccccc23)n1	2	67	–
Nc1cc(Cl)nc(SCC2=Cc3ccccc3CC2)n1	71	87	–
Nc1cc(Cl)nc(SCc2cccc3ccccc23)n1	89	96	–
Nc1cc(Cl)nc(SCCc2ccccc2)n1	33	12	–
